In assay [1] the target is T1, DNA topoisomerase 1 (Homo sapiens) (UniProt P11387).
T1 sequence (whole entry): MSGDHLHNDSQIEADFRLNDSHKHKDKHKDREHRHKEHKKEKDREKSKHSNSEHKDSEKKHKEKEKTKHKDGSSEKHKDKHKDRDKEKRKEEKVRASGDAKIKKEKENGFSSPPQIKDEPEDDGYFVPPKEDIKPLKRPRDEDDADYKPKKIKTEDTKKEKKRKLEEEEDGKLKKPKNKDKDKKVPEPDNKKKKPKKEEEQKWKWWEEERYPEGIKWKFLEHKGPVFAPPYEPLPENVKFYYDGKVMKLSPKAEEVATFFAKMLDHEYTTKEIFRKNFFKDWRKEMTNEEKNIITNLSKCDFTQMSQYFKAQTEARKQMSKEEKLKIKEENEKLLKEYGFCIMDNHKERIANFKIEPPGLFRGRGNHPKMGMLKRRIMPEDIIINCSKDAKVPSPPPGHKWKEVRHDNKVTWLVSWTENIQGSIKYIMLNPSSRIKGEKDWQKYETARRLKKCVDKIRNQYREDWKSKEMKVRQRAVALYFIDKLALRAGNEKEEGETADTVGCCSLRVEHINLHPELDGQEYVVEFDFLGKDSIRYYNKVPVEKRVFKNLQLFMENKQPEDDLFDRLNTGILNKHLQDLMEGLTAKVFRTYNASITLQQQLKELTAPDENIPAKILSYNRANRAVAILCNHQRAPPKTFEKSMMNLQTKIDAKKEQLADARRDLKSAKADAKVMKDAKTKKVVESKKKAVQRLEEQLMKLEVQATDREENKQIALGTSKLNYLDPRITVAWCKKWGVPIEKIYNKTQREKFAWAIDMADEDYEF
Nature of the assay: Inhibition of recombinant human topoisomerase 1 assessed as decrease in relaxation of supercoiled pBR322 DNA after 60 mins by ethidium bromide staining based agarose gel electrophoresis method. The essentials: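 Human recombinant Topo I was incubated with supercoiled pBR322 DNA, with or without compound at a series of µM concentrations. Read-out is the number of relaxed topoisomers formed.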

The test system of a further assay is MSTO-211H. Kind of assay: Growth inhibition in human MSTO-211H cells after 72 hrs by trypan blue dye-based assay. Type of assay: functional. The essentials:
(§1)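 Three human tumour lines were used: HeLa (cervix adenocarcinoma), A-431 (epidermoid/squamous carcinoma) and MSTO-211H (biphasic mesothelioma). GI50 is the µM concentration giving 50% cell death relative to the untreated control culture. Ellipticine was run as reference.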

Assay [2] concerns the target T1, DNA topoisomerase 1 (Homo sapiens). Nature of the assay: Poison activity at recombinant human topoisomerase-1 assessed as stabilization of covalent topo-1-DNA cleavage complex by measuring nicked DNA formation at 0.5 to 50 uM using supercoiled pBR322 DNA as substrate after 60 mins by agarose gel electrophoresis method. Put shortly:
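Cleavable-complex assay: supercoiled pBR322 DNA was incubated with Topo I, with or without compound at a series of µM concentrations. Nicked DNA formation marks covalent complex stabilisation. Reference is 0.5 µM camptothecin.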

Another assay has as its system A-431. Nature of the assay: Growth inhibition in human A431 cells after 72 hrs by trypan blue dye-based assay. Type of assay: functional. The settings on record: A-431, 72 h. Put shortly:
as §1

For assay [3], the system named is Salmon testes DNA. Nature of the assay: Binding affinity to salmon DNA at compound to DNA ratio of 0.04 by linear flow dichroism analysis. The settings on record: Salmonidae. Type of assay: nucleic-acid assay.
Assay [4] concerns the target DNA topoisomerase 2-alpha (Homo sapiens) (UniProt P11388). Kind of assay: Inhibition of recombinant human topoisomerase 2alpha assessed as decrease in relaxation of supercoiled pBR322 DNA after 60 mins by ethidium bromide staining based agarose gel electrophoresis method. Put shortly: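 Topo II was incubated with supercoiled pBR322 DNA, with or without compound at a series of µM concentrations. Read-out is topoisomer formation from supercoiled DNA on a gel. Reference is 10 µM m-AMSA.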

A further assay concerns HeLa. Kind of assay: Growth inhibition in human HeLa cells after 72 hrs by trypan blue dye-based assay. Type of assay: functional. The essentials:
as §1

Assay [5] deals with DNA topoisomerase 2-alpha (Homo sapiens) (UniProt P11388). Nature of the assay: Poison activity at recombinant human topoisomerase-2 assessed as stabilization of covalent topo-2-DNA cleavage complex by measuring linear DNA formation at 10 uM using supercoiled pBR322 DNA as substrate after 60 mins by agarose gel electrophoresis method. Put shortly: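 Cleavable-complex assay: supercoiled pBR322 DNA was incubated with Topo II, with or without compound at a series of µM concentrations. Enzyme-mediated linear DNA marks cleavage-complex stabilisation. Reference poison is 10 µM m-AMSA.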
DNA topoisomerase 2-alpha (Homo sapiens), sequence (P11388 whole entry): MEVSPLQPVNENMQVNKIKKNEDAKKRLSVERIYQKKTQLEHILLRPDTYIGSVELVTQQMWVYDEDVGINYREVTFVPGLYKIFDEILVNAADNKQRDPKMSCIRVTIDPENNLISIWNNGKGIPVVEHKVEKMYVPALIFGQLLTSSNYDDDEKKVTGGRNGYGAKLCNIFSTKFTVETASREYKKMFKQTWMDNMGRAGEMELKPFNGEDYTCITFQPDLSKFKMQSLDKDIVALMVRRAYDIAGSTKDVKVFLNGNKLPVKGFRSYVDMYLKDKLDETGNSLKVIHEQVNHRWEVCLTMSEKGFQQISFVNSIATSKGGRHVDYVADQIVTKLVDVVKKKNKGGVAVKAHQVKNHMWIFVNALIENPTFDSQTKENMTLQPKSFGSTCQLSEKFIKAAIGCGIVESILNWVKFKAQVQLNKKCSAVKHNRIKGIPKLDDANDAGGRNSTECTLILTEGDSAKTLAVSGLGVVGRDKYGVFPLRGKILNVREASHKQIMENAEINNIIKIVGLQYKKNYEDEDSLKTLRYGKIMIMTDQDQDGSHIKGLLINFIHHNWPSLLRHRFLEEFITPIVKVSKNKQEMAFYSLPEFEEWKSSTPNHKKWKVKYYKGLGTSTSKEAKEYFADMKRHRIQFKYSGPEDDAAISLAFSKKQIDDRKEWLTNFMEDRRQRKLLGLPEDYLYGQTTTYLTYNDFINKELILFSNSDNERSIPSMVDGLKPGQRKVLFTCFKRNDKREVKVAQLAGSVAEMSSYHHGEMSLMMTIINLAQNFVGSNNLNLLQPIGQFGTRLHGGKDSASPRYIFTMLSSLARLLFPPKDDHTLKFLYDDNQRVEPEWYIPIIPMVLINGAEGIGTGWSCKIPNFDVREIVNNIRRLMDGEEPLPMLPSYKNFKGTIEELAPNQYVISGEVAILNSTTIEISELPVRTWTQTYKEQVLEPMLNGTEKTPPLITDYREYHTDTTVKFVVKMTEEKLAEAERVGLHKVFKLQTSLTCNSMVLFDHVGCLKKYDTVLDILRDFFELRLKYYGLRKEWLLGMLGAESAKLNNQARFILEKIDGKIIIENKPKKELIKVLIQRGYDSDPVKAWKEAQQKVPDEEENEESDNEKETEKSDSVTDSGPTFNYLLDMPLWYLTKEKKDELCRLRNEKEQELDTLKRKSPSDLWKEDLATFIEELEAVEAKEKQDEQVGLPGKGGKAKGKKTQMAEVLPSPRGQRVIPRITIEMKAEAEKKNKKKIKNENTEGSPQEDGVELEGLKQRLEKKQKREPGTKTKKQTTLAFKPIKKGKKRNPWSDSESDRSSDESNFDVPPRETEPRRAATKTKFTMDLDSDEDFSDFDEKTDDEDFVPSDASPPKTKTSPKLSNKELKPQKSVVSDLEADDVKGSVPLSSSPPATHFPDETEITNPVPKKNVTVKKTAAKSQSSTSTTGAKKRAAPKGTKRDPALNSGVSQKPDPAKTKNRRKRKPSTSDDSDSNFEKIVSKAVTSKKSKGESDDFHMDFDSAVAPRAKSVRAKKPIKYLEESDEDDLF

The subject of assay [6] is Salmon testes DNA. Nature of the assay: Binding affinity to salmon DNA at compound to DNA ratio of 0.08 by linear flow dichroism analysis. Type of assay: nucleic-acid assay. The settings on record: Salmonidae.

The source made the active and inactive calls. No cut-off for these calls is given here.

As to `CCN(CC)CCn1c2cc(OC)c(OC)cc2c2sc3ncccc3c(=O)c21`, the inhibition result in assay [1] and in assay [4] was “Dose-dependent effect” throughout. Also, the GI50 with MSTO-211H was 620 nM; with A-431, 2670 nM; with HeLa, 6930 nM. Besides, the result (in [2]; in the assay with Salmon testes DNA [3]; in [5]) was Active.

On to `COc1ccc2c(=O)c3c(sc2c1)c1cc(OC)c(OC)cc1n3CCN(C)C`, for which the inhibition entry in assay [1] and in assay [4] was “Dose-dependent effect” throughout. For the same compound, the figures for the GI50 with MSTO-211H, in the assay with A-431 and in the assay with HeLa were 440 nM, 480 nM and 740 nM, respectively. Further, the outcome in assay [2] was inactive. For the same compound, the result (in the assay on Salmon testes DNA [3]; in [5]) was Active.

Consider `CCN(CC)CCn1c2ccc(OC)cc2c2sc3ccccc3c(=O)c21`, for which the inhibition entry in [1] and in assay [4] was “Dose-dependent effect” in each case. Moreover, the outcome (with Salmon testes DNA [6]; in assay [5]) was Active. In addition, the values for the GI50 in the assay on MSTO-211H, in the assay with A-431 and in the assay on HeLa were 1610 nM, 2080 nM and 2790 nM, respectively. The outcome in assay [2] was inactive.

As to `CN(C)CCn1c2ccc(Cl)cc2c2sc3cc(Cl)ccc3c(=O)c21`, the inhibition entry in assay [1] and in assay [4] was “Dose-dependent effect” in each case. In addition, the outcome (in the assay with Salmon testes DNA [6]; in [5]) was Active. Further, the GI50 stood at 1640 nM in the assay on MSTO-211H, 1760 nM with A-431 and 2660 nM in the assay on HeLa. Further, in [2], the outcome was inactive.

With `CCN(CC)CCn1c2cc(OC)c(OC)cc2c2sc3ccccc3c(=O)c21`, the inhibition entry in assay [1] and in [4] was “Dose-dependent effect” in each case. Also, the GI50 in the assay with MSTO-211H came to 700 nM; with A-431, 1110 nM; in the assay on HeLa, 1770 nM. Also, the outcome (in assay [2]; in the assay on Salmon testes DNA [3]; in assay [5]) was Active.

Take `CCN(CC)CCn1c2ccc(Cl)cc2c2sc3ncccc3c(=O)c21`: the inhibition entry in assay [1] and in assay [4] was “Dose-dependent effect” in each case. Moreover, the GI50 in the assay with MSTO-211H was found to be 1420 nM; in the assay with A-431, 1790 nM; in the assay on HeLa, 4200 nM. Besides, in assay [2], the result was inactive. The result (in the assay on Salmon testes DNA [3]; in assay [5]) was Active.

Consider `CN(C)CCn1c2ccccc2c2sc3ncccc3c(=O)c21`, for which the inhibition result in assay [1] and in [4] was “Dose-dependent effect” in each case. For the same compound, the GI50 is 1080 nM in the assay on MSTO-211H, 540 nM in the assay with A-431 and 1550 nM with HeLa. The result in assay [2] was inactive. For the same compound, the result (in the assay with Salmon testes DNA [3]; in assay [5]) was Active.

Regarding `COc1cc(NS(C)(=O)=O)ccc1Nc1c2ccccc2nc2ccccc12`, the outcome in assay [5] was Active.

For `COc1ccc2c(c1)c1sc3ccccc3c(=O)c1n2CCN(C)C`, the inhibition entry in [1] and in [4] was “Dose-dependent effect” in each case. Besides, the outcome (in the assay on Salmon testes DNA [6]; in assay [5]) was Active. The GI50 was determined as 2370 nM in the assay with MSTO-211H, 2240 nM in the assay on A-431 and 5810 nM in the assay with HeLa. Moreover, the result in assay [2] was inactive.

For the compound `COc1ccc2c(c1)c1sc3ncccc3c(=O)c1n2CCN(C)C`, the inhibition entry in assay [1] and in [4] was “Dose-dependent effect” in each case. Moreover, the GI50 in the assay with MSTO-211H was determined as 750 nM; with A-431, 1420 nM; in the assay on HeLa it was 2710 nM. For the same compound, the result in assay [2] was inactive. For the same compound, the outcome (with Salmon testes DNA [3]; in assay [5]) was Active.

Consider `COc1ccc2c(c1)c1sc3cc(Cl)ccc3c(=O)c1n2CCN(C)C`, for which the inhibition entry in assay [1] and in assay [4] was “Dose-dependent effect” in each case. Further, the outcome (in the assay with Salmon testes DNA [6]; in assay [5]) was Active. For the same compound, the values for the GI50 in the assay on MSTO-211H, with A-431 and with HeLa were 2960 nM, 2670 nM and 2790 nM, respectively. The outcome in assay [2] was inactive.

For `CCN(CC)CCn1c2ccc(Cl)cc2c2sc3cc(Cl)ccc3c(=O)c21`, the inhibition result in assay [1] and in [4] was “Dose-dependent effect” in each case. The result (in the assay on Salmon testes DNA [6]; in [5]) was Active. The GI50 with MSTO-211H came out at 2990 nM; in the assay with A-431 it was 3290 nM; with HeLa it was 4310 nM. Moreover, the result in assay [2] was inactive.

Consider `COc1cc2c3sc4cc(Cl)ccc4c(=O)c3n(CCN(C)C)c2cc1OC`, for which the inhibition entry in assay [1] and in assay [4] was “Dose-dependent effect” each time. The GI50 in the assay on MSTO-211H is 1820 nM; in the assay with A-431, 3190 nM; in the assay on HeLa it was 3540 nM. In assay [2], the result was inactive. The result (in the assay with Salmon testes DNA [3]; in assay [5]) was Active.

For the compound `CCN(CC)CCn1c2ccc(OC)cc2c2sc3ncccc3c(=O)c21`, the inhibition entry in [1] and in assay [4] was “Dose-dependent effect” in each case. Further, the GI50 in the assay on MSTO-211H was 700 nM; in the assay with A-431, 1900 nM; in the assay on HeLa, 2610 nM. Besides, the outcome in assay [2] was inactive. Also, the result (in the assay with Salmon testes DNA [3]; in assay [5]) was Active.

On to `CCN(CC)CCn1c2ccccc2c2sc3ncccc3c(=O)c21`, for which the inhibition result in [1] and in assay [4] was “Dose-dependent effect” throughout. Besides, the GI50 turned out to be 1330 nM with MSTO-211H, 470 nM with A-431 and 2570 nM in the assay with HeLa. In addition, the outcome in assay [2] was inactive. Also, the outcome (in the assay with Salmon testes DNA [3]; in assay [5]) was Active.

With `CCN(CC)CCn1c2cc(OC)c(OC)cc2c2sc3cc(OC)ccc3c(=O)c21`, the inhibition entry in assay [1] and in [4] was “Dose-dependent effect” each time. Moreover, the GI50 in the assay with MSTO-211H amounted to 360 nM; with A-431 it was 670 nM; in the assay on HeLa, 1750 nM. In addition, in assay [2], the result was inactive. For the same compound, the outcome (with Salmon testes DNA [3]; in assay [5]) was Active.

For `CN(C)CCn1c2ccc(Cl)cc2c2sc3ncccc3c(=O)c21`, the inhibition entry in assay [1] and in assay [4] was “Dose-dependent effect” throughout. Moreover, the figures for the GI50 in the assay with MSTO-211H, in the assay on A-431 and in the assay with HeLa were 2360 nM, 2000 nM and 3020 nM, respectively. Besides, the result in assay [2] was inactive. The result (in the assay on Salmon testes DNA [3]; in assay [5]) was Active.

As for `CCN(CC)CCn1c2cc(OC)c(OC)cc2c2sc3cc(Cl)ccc3c(=O)c21`, the inhibition result in [1] and in assay [4] was “Dose-dependent effect” each time. For the same compound, the GI50 in the assay with MSTO-211H was 2370 nM; with A-431, 2220 nM; in the assay on HeLa, 4550 nM. Also, the result in [2] was inactive. In addition, the outcome (in the assay with Salmon testes DNA [3]; in [5]) was Active.

For the origin of these results see ChEMBL document CHEMBL4400511, “Benzothiopyranoindole- and pyridothiopyranoindole-based antiproliferative agents targeting topoisomerases” (2019).
